The values below come from ChEMBL document CHEMBL3751829, “Synthesis and biological evaluation of 3-tetrazolo steroidal analogs: Novel class of 5α-reductase inhibitors” (Bioorg Med Chem, 2016).

Data set [1] has as its system Rattus norvegicus. Nature of the data set: Effect on organ weight in male wistar rat assessed as dorsal prostate tissue weight per 100g at 5ml/kg, po qd measured on 15th day after 24 hrs of last dose (Rvb=50.325+/-7.519 mg/100g). Format: functional, Prostate gland.
The test system of data set [2] is Rattus norvegicus. Put plainly: Effect on organ weight in male wistar rat assessed as liver tissue weight per 100g at 5ml/kg, po qd measured on 15th day after 24 hrs of last dose (Rvb=2.994+/- 0.254 g/100g). Format: ADME, organism-based. Conditions: in vivo; call rule not given here.
Data set [3] can be described thus: Cytotoxicity against human DU145 cells by rapid colorimetric assay. Format: functional, cell-based, DU-145. In outline:
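Antiproliferative test on DU-145 cells using the Mosmann method. Seven concentrations were tested in culture medium.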

Data set [4] concerns Rattus norvegicus. Put plainly: Effect on organ weight in male wistar rat assessed testis tissue weight per 100g at 5ml/kg, po qd measured on 15th day after 24 hrs of last dose (Rvb=1054.099+/- 55.648 mg/100g). Conditions: in vivo. It is filed as ADME, organism-based.
In data set [5] the target is T1, 3-oxo-5-alpha-steroid 4-dehydrogenase 2 (Homo sapiens) (UniProt P31213).
T1 sequence (whole entry): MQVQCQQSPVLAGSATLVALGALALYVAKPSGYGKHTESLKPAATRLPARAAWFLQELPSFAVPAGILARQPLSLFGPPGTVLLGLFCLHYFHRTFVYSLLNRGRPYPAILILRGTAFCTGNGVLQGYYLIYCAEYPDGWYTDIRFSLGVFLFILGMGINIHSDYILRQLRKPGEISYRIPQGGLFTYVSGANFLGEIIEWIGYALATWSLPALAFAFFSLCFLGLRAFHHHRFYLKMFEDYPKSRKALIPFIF
Put plainly: Inhibition of human 5alpha-2 reductase expressed in HEK293 cells assessed as suppression of conversion of [3]androstenedione at 10 uM incubated for 30 mins by radioactivity-based HPLC analysis. It is filed as cell-based. Summed up: (§1)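 Stably transfected HEK293 lines expressing 5AR-1 (HEK-I) or 5AR-2 (HEK-II) were sonicated in saccharose/Tris/EDTA buffer. The suspension was incubated at 37 °C for 30 min with 500 nM androstenedione solution plus [3H]androstenedione and an NADP/glucose/G6PDH regenerating system. Test compounds were added in 2% DMSO. The reaction was stopped with ether; steroids were extracted and analysed by radio-HPLC.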

In data set [6] the test system is Rattus norvegicus. Nature of the data set: Decrease in epididymis organ weight in male wistar rat at 5ml/kg, po qd measured on 15th day after 24 hrs of last dose. It is filed as functional. Details: scale not given: the % may be the effect or the level left.
Data set [7] concerns Rattus norvegicus. Nature of the data set: Effect on organ weight in male wistar rat assessed as vas deferens tissue weight per 100g at 5ml/kg, po qd measured on 15th day after 24 hrs of last dose (Rvb=67.613+/-3.248 mg/100g). Format: functional.
Data set [8] deals with T1, 3-oxo-5-alpha-steroid 4-dehydrogenase 2 (Homo sapiens). Put plainly: Inhibition of human 5alpha-2 reductase expressed in HEK293 cells assessed as suppression of conversion of [3]androstenedione at 2 uM incubated for 30 mins by radioactivity-based HPLC analysis. It is filed as cell-based. Summed up: as §1
Data set [9] has as its target T2, 3-oxo-5-alpha-steroid 4-dehydrogenase 1 (Homo sapiens) (UniProt P18405).
T2 sequence (whole entry): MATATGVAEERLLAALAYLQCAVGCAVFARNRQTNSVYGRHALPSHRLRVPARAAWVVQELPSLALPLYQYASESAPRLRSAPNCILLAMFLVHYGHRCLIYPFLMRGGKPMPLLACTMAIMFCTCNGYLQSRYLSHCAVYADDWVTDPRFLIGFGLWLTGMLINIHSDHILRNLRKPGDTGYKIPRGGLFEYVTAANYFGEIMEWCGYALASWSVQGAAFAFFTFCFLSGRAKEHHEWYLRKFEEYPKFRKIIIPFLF
Nature of the data set: Inhibition of human 5alpha-1 reductase expressed in HEK293 cells assessed as suppression of conversion of [3]androstenedione at 10 uM incubated for 30 mins by radioactivity-based HPLC analysis. It is filed as cell-based. In outline: as §1

Data set [10] concerns Rattus norvegicus. Nature of the data set: Effect on organ weight in male wistar rat assessed as seminal vesicles tissue weight per 100g at 5ml/kg, po qd measured on 15th day after 24 hrs of last dose (Rvb=175.439+/-12.833 mg/100g). It is filed as ADME, organism-based. Conditions: in vivo.
Data set [11] relates to Rattus norvegicus. Nature of the data set: Decrease in ventral prostate organ weight in male wistar rat at 5ml/kg, po qd measured on 15th day after 24 hrs of last dose. Further details: scale not given: the % may be the effect or the level left. It is filed as functional, Prostate gland.
Data set [12] concerns Rattus norvegicus. Nature of the data set: Decrease in dorsal prostate organ weight in male wistar rat at 5ml/kg, po qd measured on 15th day after 24 hrs of last dose. Further details: scale not given: the % may be the effect or the level left. It is filed as functional, Prostate gland.
Data set [13] relates to Rattus norvegicus. Nature of the data set: Increase in body weight gain in male wistar rat at 5ml/kg, po qd measured on 15th day after 24 hrs of last dose (Rvb=9.412+/-1.632g%). It is filed as ADME, organism-based. The following applies: in vivo.
Data set [14] relates to Rattus norvegicus. Nature of the data set: Effect on organ weight in male wistar rat assessed as adrenal tissue weight per 100g at 5ml/kg, po qd measured on 15th day after 24 hrs of last dose (Rvb=14.762 +/-0.600 mg/100g). Format: ADME, organism-based. Conditions: in vivo.
Data set [15] has as its system Rattus norvegicus. Nature of the data set: Effect on organ weight in male wistar rat assessed as epididymis tissue weight per 100g at 5ml/kg, po qd measured on 15th day after 24 hrs of last dose (Rvb=187.356+/- 5.961 mg/100g). Format: functional.
Data set [16] relates to Rattus norvegicus. Nature of the data set: Effect on organ weight in male wistar rat assessed as ventral prostate tissue weight per 100g at 5ml/kg, po qd measured on 15th day after 24 hrs of last dose (Rvb=59.494+/- 4.733 mg/100g). It is filed as functional, Prostate gland.
The target of data set [17] is T2, 3-oxo-5-alpha-steroid 4-dehydrogenase 1 (Homo sapiens). Put plainly: Inhibition of human 5alpha-1 reductase expressed in HEK293 cells assessed as suppression of conversion of [3]androstenedione at 2 uM incubated for 30 mins by radioactivity-based HPLC analysis. Format: cell-based. In outline: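 Lysates of stably transfected HEK293 cells (80% confluent cells sonicated in 300 mM saccharose, 5 mM Tris–HCl, 0.1 mM EDTA). Master mix: Tris buffer, androstenedione (500 nM solution) plus tracer [3H]androstenedione, NADP/glucose/glucose-6-P-dehydrogenase regenerating system; compound added in 2% DMSO. Cell suspension mixed 1:1 with master mix, 37 °C for 30 min. Stopped with ether; steroids extracted, dried, taken up in methanol, radio-HPLC.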

Data set [18] concerns Rattus norvegicus. Nature of the data set: Toxicity in male wistar rat assessed induction of mortality at 5ml/kg, po qd measured on 15th day after 24 hrs of last dose. Format: organism-based. The following applies: in vivo. In outline: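 Mature male Wistar rats, groups of 5, standard diet. Compounds suspended in 0.50% CMC sodium given orally at 5 ml/kg once daily for 14 days; controls received vehicle only. Animals weighed and killed under ether on day 15, 24 h after last dose.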

For data set [19], the system named is Rattus norvegicus. Put plainly: Decrease in vas deferens organ weight in male wistar rat at 5ml/kg, po qd measured on 15th day after 24 hrs of last dose. It is filed as functional. Further details: scale not given: the % may be the effect or the level left.
Data set [20] addresses T3, 3-oxo-5-alpha-steroid 4-dehydrogenase 2 (Homo sapiens, UniProt P31213).
T3 sequence (P31213 whole entry): T1 sequence (whole entry)
Nature of the data set: Inhibition of human 5alpha-2 reductase expressed in HEK293 cells assessed as suppression of conversion of [3]androstenedione incubated for 30 mins by radioactivity-based HPLC analysis. Format: cell-based. In outline: as §1

Data set [21] has as its target T4, 3-oxo-5-alpha-steroid 4-dehydrogenase 1 (Homo sapiens, UniProt P18405).
T4 sequence (P18405 whole entry): T2 sequence (whole entry)
Nature of the data set: Inhibition of human 5alpha-1 reductase expressed in HEK293 cells assessed as suppression of conversion of [3]androstenedione incubated for 30 mins by radioactivity-based HPLC analysis. It is filed as cell-based. In outline: as §1

As to `C[C@]12CC[C@H]3[C@@H](CC=C4C=C(c5nnn[nH]5)CC[C@@H]43)[C@@H]1CCC2=O`, the Activity in data set [1] came out at 46.695 mg; in data set [2], 3.457 g; in [4], 1350.787 mg; in data set [6] it was 3.44%; in data set [7] it was 59.232 mg; in [10], 188.757 mg. Further, the Activity in data set [11] came out at 5.66%; in [12], 7.21%; in data set [13], 21.51 g%; in data set [14], 19.76 mg; in data set [15], 180.908 mg; in [16], 56.124 mg. In addition, the Activity result is “Non-toxic” in data set [18] and 12.4% in data set [19]. The IC50 (commonly the concentration that inhibits the measured activity by half) in [3] (Homo sapiens, DU-145, read-out: IC50) amounted to 536000 nM. In addition, the inhibition (in general, the share of the control response that was lost under treatment) was determined as 79.7% in [5], 60.6% in [8], 79.7% in [9] and 36.2% in data set [17].
Consider `C[C@]12CCC(c3nnn[nH]3)=CC1=CC[C@@H]1[C@@H]2CC[C@]2(C)C(=O)CC[C@@H]12`, for which the Activity in data set [1] is listed as 42.651 mg; in [2], 3.257 g; in data set [4], 1090.046 mg; in data set [6], 36.25%; in data set [7], 27.646 mg; in [10], 95.251 mg. Besides, the Activity was found to be 35.2% in [11]; 15.25% in [12]; 18.382 g% in data set [13]; 17.986 mg in data set [14]; 119.445 mg in data set [15]; 38.551 mg in data set [16]. Further, the Activity result in [18] is listed as “Non-toxic”; in data set [19], 59.11%. The 50% inhibitory concentration (IC50) entry is “Not Active” in data set [3] (du-145) and 83.8 nM in data set [20]. Also, the inhibition in data set [5] amounted to 100%; in [8], 100%; in [9], 81.1%; in [17] it was 38.7%.
`CC(=O)C1CC[C@H]2[C@@H]3CC=C4C=C(c5nnn[nH]5)CC[C@]4(C)[C@H]3CC[C@]12C` (stereo not given in full): the IC50 in [21] was 547 nM; in [3] (du-145), “Not Active”; in data set [20] it was 15.6 nM. For the same compound, the Activity in [1] is 41.379 mg; in data set [2], 3.649 g; in data set [4] it was 844.538 mg; in [6], 31.76%; in data set [7], 29.009 mg; in [10] it was 78.265 mg. Further, the Activity came out at 35.4% in data set [11]; 17.78% in data set [12]; 8.328 g% in data set [13]; 17.762 mg in data set [14]; 127.85 mg in data set [15]; 38.433 mg in data set [16]. The Activity entry was “Non-toxic” in data set [18] and 57.1% in data set [19]. The inhibition in data set [5] worked out at 100%; in data set [8] it was 100%; in data set [9], 95%; in data set [17] it was 82.6%.
